Drawing on ChEMBL document CHEMBL1124463, “Retinobenzoic acids. 3. Structure-activity relationships of retinoidal azobenzene-4-carboxylic acids and stilbene-4-carboxylic acids” (1989), this text covers EC50, Relative activity and ED50 for 39 molecules.

The source made the active and inactive calls. The calls are words filed in the database; no cut-off is given here.

In assay [1] the test system is HL-60. The assay is described as follows: The ability to induce differentiation of human promyelocytic leukemia HL-60 cell line to mature granulocyte. As to conditions: read-out: ED50 (the source's name). It counts as functional. An outline of the steps: (§1)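 HL-60 cells in RPMI1640 with 5% FCS, ethanol stocks at 0.2 mM, final ethanol <0.5%, seeded at ~8 × 10^4 cells/mL and exposed 4 days across 5 orders of concentration. Cells were then incubated 20 min at 37 °C with an equal volume of PBS containing 0.2% NBT and 200 ng/mL TPA. Formazan-positive cells were counted (≥200 cells). ED50 from NBT data; ≥3 repeats.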

The test system of assay [2] is HL-60. The assay is described as follows: The ability to induce differentiation of HL-60 cells relative to that of retinoic acid. It counts as functional, Homo sapiens. The essentials: (§2)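 HL-60 cells from suspension culture in RPMI1640 with 5% FCS and antibiotics, 37 °C, 5% CO2. Compounds were dissolved in ethanol at 0.2 mM (stock), with final ethanol below 0.5%, and added to cells seeded at about 8 × 10^4 cells/mL for 4 days. Retinoic acid was run concurrently. Value is the ED50 ratio of retinoic acid to compound, with ED50 taken from NBT-reduction data.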

In assay [3] the test system is HL-60. The assay is described as follows: The ability to induce differentiation of human promyelocytic leukemia HL-60 cell line to mature granulocyte was determined in a NBT reduction assay; IA= Inactive. It counts as functional, cell-based. An outline of the steps: as §1
In assay [4] the test system is HL-60. The assay is described as follows: The ability to induce differentiation of human promyelocytic leukemia HL-60 cell line to mature granulocyte was determined in a NBT reduction assay; Maximum cellular response to compound is less than half of that of retinoic acid. It counts as functional. As to conditions: read-out: ED50 (the source's name). The essentials: as §1

Assay [5] relates to HL-60. The assay is described as follows: The ability to induce differentiation of human promyelocytic leukemia HL-60 cell line to mature granulocyte was determined in a NBT reduction assay; NA means inactive. It counts as functional, cell-based. An outline of the steps: as §1
The subject of assay [6] is HL-60. The assay is described as follows: The ability to induce differentiation of human promyelocytic leukemia HL-60 cell line to mature granulocyte was determined in a NBT reduction assay; IA= Inactive at >10e-6. It is filed as functional, cell-based. An outline of the steps:
as §1

Assay [7] deals with HL-60. Put plainly: Activity to differentiate HL-60 cells relative to that of retinoic acid. It is filed as functional, Homo sapiens. An outline of the steps: as §2

As to `CC1(C)CCC(C)(C)c2cc(CCc3ccc(C(=O)O)cc3)ccc21`, the EC50 in the assay on HL-60 [1] worked out at 130 nM. For the same molecule, the Relative activity in the assay with HL-60 [2] was 2.7. On to `CC(C)(C)c1ccc(/C=C/c2ccc(C(=O)O)cc2)cc1`, for which the ED50 entry in the assay with HL-60 [3] is “inactive”. Same read-out and setting: in the case of `Cc1cccc(/N=N/c2ccc(C(=O)O)cc2)c1` it was “inactive”; in that of `CC(C)c1ccccc1/N=N/c1ccc(C(=O)O)cc1`, “inactive”. As to `CC1(C)CCC(C)(C)c2cc(C(=O)C(=O)c3ccc(C(=O)O)cc3)ccc21`, the EC50 in the assay on HL-60 [1] worked out at 140 nM. In the assay on HL-60 [2], this molecule yielded a Relative activity of 3.9.

For `CC1(C)CCC(C)(C)c2cc3c(cc21)C=C(c1ccc(C(=O)O)cc1)C3`, in the assay on HL-60 [4], the EC50 is 6.6 nM. On to `C/C(=C\c1ccc(C(=O)O)cc1)c1ccc2c(c1)C(C)(C)CCC2(C)C`, for which the EC50 in the assay on HL-60 [1] was determined as 2.5 nM. The same molecule yielded a Relative activity with HL-60 [2] of 90. For `CC1(C)CCC(C)(C)c2cc(/N=[N+](\[O-])c3ccc(C(=O)O)cc3)ccc21`, in that order: 0.25 nM and 1960.

With `O=C(O)c1ccc(/N=N/c2cccc(C3CCCCC3)c2)cc1`, the EC50 with HL-60 [1] is 130 nM. The molecule also gave a Relative activity in the assay with HL-60 [2] of 0.68. For `CC(C)c1ccc(/N=N/c2ccc(C(=O)O)cc2)cc1C(C)C`, in that order: 2.3 nM and 39.

Take `CC(C)(C)c1cccc(C2OC2c2ccc(C(=O)O)cc2)c1` (stereo unspecified): the EC50 in the assay on HL-60 [1] is more than 1000 nM. Moreover, the Relative activity with HL-60 [2] is less than 0.01.

Turning to `CCc1ccc(/C(C)=C/c2ccc(C(=O)O)cc2)cc1CC`, the EC50 with HL-60 [1] worked out at 87 nM. Further, in the assay with HL-60 [2], the Relative activity is listed as 2.2. Take `O=C(O)c1ccc(/N=N/c2ccccc2)cc1`: in the assay with HL-60 [3], the ED50 entry is “inactive”. For the molecule `O=C(O)c1ccc(/C=C/c2ccccc2)cc1`, the ED50 result with HL-60 [5] was “inactive”. `CC(C)(C)c1cccc(/C=C/c2ccc(C(=O)O)cc2)c1` showed a Relative activity in the assay with HL-60 [2] of 13. Take `CCc1ccc(/N=N/c2ccc(C(=O)O)cc2)cc1CC`: the EC50 in the assay with HL-60 [1] worked out at 220 nM. Besides, the Relative activity in the assay on HL-60 [2] is reported as 0.53. For the molecule `CC1(C)CCC(C)(C)c2cc(C3OC3c3ccc(C(=O)O)cc3)ccc21` (stereo unspecified), the EC50 in the assay with HL-60 [1] stood at 4.3 nM. This molecule also displayed a Relative activity with HL-60 [2] of 22. For `CCc1cccc(/N=N/c2ccc(C(=O)O)cc2)c1`, the ED50 entry in the assay with HL-60 [6] was “inactive”. This molecule also displayed a Relative activity with HL-60 [2] of less than 0.1. For `CC(C)c1cc(/N=N/c2ccc(C(=O)O)cc2)cc(C(C)C)c1`, in the assay with HL-60 [1], the EC50 turned out to be 410 nM. In addition, the Relative activity in the assay on HL-60 [2] amounted to 0.22. In the assay with HL-60 [2], `CC1(C)CCC(C)(C)c2cc(/N=N/c3ccc(C(=O)O)cc3)ccc21` yielded a Relative activity of 130.

Consider `CC(C)c1ccc(C(C)C)c(/N=N/c2ccc(C(=O)O)cc2)c1`, for which the ED50 entry with HL-60 [3] was “inactive”. Still for that read-out and setting: to `C/C(=C\c1ccc(C(=O)O)cc1)c1ccc(C(C)(C)C)cc1` belongs “inactive”. `CC(C)(C)c1ccc(C2OC2c2ccc(C(=O)O)cc2)cc1` (stereo unspecified): the EC50 in the assay on HL-60 [1] is more than 1000 nM. The Relative activity in the assay with HL-60 [2] was less than 0.01. Taken in the same sequence, the figures for `CC(C)(C)c1cccc(/N=N/c2ccc(C(=O)O)cc2)c1` were 400 nM and 0.36. Consider `CC1(C)CCC(C)(C)c2cc(/C=C/c3ccc(C(=O)O)cc3)ccc21`, for which the EC50 in the assay on HL-60 [1] was 0.5 nM. Further, the Relative activity in the assay with HL-60 [2] is on record as 260. `CC(C)c1ccc(/N=N/c2ccc(C(=O)O)cc2)cc1`: the EC50 with HL-60 [1] is more than 10000 nM. Besides, the Relative activity with HL-60 [2] was less than 0.1. For `CC1(C)CCSc2ccc(/N=N/c3ccc(C(=O)O)cc3)cc21`, in that order: 210 nM and 2.1. In the case of `CC1(C)CCC(C)(C)c2cc(C3(C)OC3c3ccc(C(=O)O)cc3)ccc21` (stereo unspecified), in the assay on HL-60 [1], the EC50 came to 130 nM. The Relative activity with HL-60 [2] is on record as 0.65. Taken in the same sequence, the figures for `CC1(C)CCC(C)(C)c2cc3c(cc21)CC/C3=C\c1ccc(C(=O)O)cc1` were 0.2 nM and 570.

Regarding `CC1=C(/C=C/C(C)=C/C=C/C(C)=C/C(=O)O)C(C)(C)CCC1` [TRETINOIN], in the assay on HL-60 [1], the EC50 is 2.4 nM. This molecule also had a Relative activity in the assay with HL-60 [2] of 100. On to `CC1(C)CCC(C)(C)c2cc3oc(-c4ccc(C(=O)O)cc4)cc3cc21`, for which the EC50 in the assay on HL-60 [1] turned out to be 1.3 nM. The same molecule returned a Relative activity in the assay on HL-60 [2] of 120.

`CC1(C)CCOc2ccc(/N=N/c3ccc(C(=O)O)cc3)cc21`: the EC50 with HL-60 [1] amounted to 130 nM. For the same molecule, in the assay with HL-60 [2], the Relative activity is reported as 3.5. Regarding `CC(C)c1cccc(/N=N/c2ccc(C(=O)O)cc2)c1`, in the assay on HL-60 [1], the EC50 amounted to 380 nM. The molecule also came in with a Relative activity with HL-60 [2] of 0.29. In the case of `CCc1ccc(C2(C)OC2c2ccc(C(=O)O)cc2)cc1CC` (stereo unspecified), the ED50 entry with HL-60 [3] was “inactive”.

Turning to `C/C(=C\c1ccc(C(=O)O)cc1)c1ccc(C(C)C)c(C(C)C)c1`, the EC50 in the assay with HL-60 [1] stood at 13 nM. Further, the Relative activity in the assay on HL-60 [7] is on record as 15. For `O=C(O)c1ccc(/N=N/c2cccc(-c3ccccc3)c2)cc1`, the EC50 with HL-60 [1] was more than 10000 nM. Besides, in the assay with HL-60 [2], the Relative activity is given as less than 0.1. Taken in the same sequence, the figures for `CC(C)c1ccc(/N=N/c2ccc(C(=O)O)cc2)c(C(C)C)c1` were more than 10000 nM and less than 0.1. For `CC1(C)CCC(C)(C)c2cc(/C(=C/c3ccc(C(=O)O)cc3)C(F)(F)F)ccc21`, in that order: 31 nM and 5.7.

Consider `C/C(=C\c1ccc(C(=O)O)cc1)c1ccc(C)c(C)c1`, for which, in the assay with HL-60 [3], the ED50 entry is “inactive”.
